Assays:
[1] = system: HL-60; assay: Median-effective concentration for inhibition of human HL-60 cell growth at 72 h; format: functional; conditions: HL-60, 72 h, read-out: ED50 (the source's name)
Summary of the method: (§1)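 HL-60 cells exposed to five concentrations of each compound for up to 72 h, with viable cells counted by trypan blue exclusion. ED50 at 24, 48 or 72 h derived by median-effect equation and plot. Where dose-effect curves were shallow, values were assigned with < or << marks.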

[2] = system: HL-60; assay: Compound was evaluated for inhibition of human HL-60 cell growth at 1 (uM) at 72 hr; format: functional
Summary of the method: (§2)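 HL-60 cells exposed to compound for up to 72 h. Viable cells counted by trypan blue exclusion, with percent growth inhibition read at 1 μM after 24, 48 or 72 h.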

[3] = system: HL-60; assay: Median-effective concentration for inhibition of human HL-60 cell growth at 48 h; format: functional; conditions: HL-60, 48 h, read-out: ED50 (the source's name); summary of the method: as §1
[4] = system: L1210; assay: Inhibition of cell growth of murine L-1210 cells; format: functional, cell-based; conditions: Mus musculus
[5] = system: HL-60; assay: Median-effective concentration for inhibition of human HL-60 cell growth at 24 h; format: functional; conditions: HL-60, 24 h, read-out: ED50 (the source's name); summary of the method: as §1
[6] = system: HL-60; assay: Inhibition of [6-3H]-dUrd incorporation into DNA in HL-60 cells; format: functional; conditions: Homo sapiens, read-out: ED50 (the source's name)
Summary of the method: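 HL-60 cells preincubated with compound for 40 min, then given [6-3H]dUrd (0.05 μM, 1 μCi/mL) for 30 min at 37 °C, and label incorporated into DNA measured. Five compound concentrations were used, with ED50 from the median-effect equation and plot. For shallow curves, values were given as < or <<.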

[7] = system: HL-60; assay: Compound was evaluated for inhibition of human HL-60 cell growth at 1 (uM) at 24 hr; format: functional; summary of the method: as §2
[8] = system: HL-60; assay: Compound was evaluated for inhibition of human HL-60 cell growth at 1 (uM) at 48 hr; format: functional; summary of the method: as §2
[9] = molecular target: T1, Dihydrofolate reductase (Mus musculus, UniProt P00375); assay: Inhibitory activity against dihydrofolate reductase (DHFR) of L-1210 cells; format: cell-based
T1 sequence (P00375 whole entry): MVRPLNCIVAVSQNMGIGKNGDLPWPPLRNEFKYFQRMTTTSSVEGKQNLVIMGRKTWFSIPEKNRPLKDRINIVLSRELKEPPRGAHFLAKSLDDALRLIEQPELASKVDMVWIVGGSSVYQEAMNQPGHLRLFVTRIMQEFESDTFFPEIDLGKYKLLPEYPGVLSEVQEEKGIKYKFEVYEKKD

| EC50 [1] [µM] | EC50 [3] [µM] | IC50 [4] [µM] | EC50 [5] [µM] | EC50 [6] [µM] | Ki [9] [pM] | SMILES | Inhibition [2] [%] | Inhibition [7] [%] | Inhibition [8] [%] |
| --- | --- | --- | --- | --- | --- | --- | --- | --- | --- |
| < 0.001 | 0.15 | 0.00011 | 2290 | < 4 |  | Cc1c(CNc2ccc(C(=O)NC(CCC(=O)O)C(=O)O)cc2)cnc2nc(N)nc(N)c12 (stereo unspecified) | 92.2 | 25.2 | 61.1 |
|  |  | 18.9 |  |  | > 4 | Cc1nc2nc(N)nc(N)c2c(-c2ccccc2)c1CNc1ccc(C(=O)NC(CCC(=O)O)C(=O)O)cc1 (stereo unspecified) |  |  |  |
| 0.59 | 8.2 | 0.125 | 42 | 568 | 2.01 | Cc1nc2nc(N)nc(N)c2c(C)c1CNc1ccc(C(=O)NC(CCC(=O)O)C(=O)O)cc1 (stereo unspecified) | 50.8 | 10.3 | 19.8 |
| 0.011 | 2 | 0.08 | 144 | 123 | > 4 | Cc1nc2nc(N)nc(N)c2cc1CNc1ccc(C(=O)NC(CCC(=O)O)C(=O)O)cc1 (stereo unspecified) | 77.6 | 4.7 | 32.5 |
| < 0.05 | < 0.05 | 0.0045 | 609 | 0.1 |  | CN(Cc1cnc2nc(N)nc(N)c2n1)c1ccc(C(=O)N[C@@H](CCC(=O)O)C(=O)O)cc1 [METHOTREXATE] | 87.7 | 34.2 | 64 |
|  |  | 16.9 |  |  | > 4 | Nc1nc(N)c2cc(CNc3ccc(C(=O)NC(CCC(=O)O)C(=O)O)cc3)c(-c3ccccc3)nc2n1 (stereo unspecified) |  |  |  |
|  |  | 0.02 |  |  |  | Nc1nc(N)c2cc(CNc3ccc(C(=O)NC(CCC(=O)O)C(=O)O)cc3)cnc2n1 (stereo unspecified) |  |  |  |
|  |  | 18.9 |  |  | > 4 | Cc1c(CNc2ccc(C(=O)NC(CCC(=O)O)C(=O)O)cc2)c(-c2ccccc2)nc2nc(N)nc(N)c12 (stereo unspecified) |  |  |  |
